The results in this text go back to ChEMBL document CHEMBL4184260, “Fluorous-tag assisted synthesis of a glycosaminoglycan mimetic tetrasaccharide as a high-affinity FGF-2 and midkine ligand” (Bioorg Med Chem, 2018).

Data set [1] has as its target T1, Midkine (Homo sapiens, UniProt P21741).
T1 sequence (P21741 whole entry): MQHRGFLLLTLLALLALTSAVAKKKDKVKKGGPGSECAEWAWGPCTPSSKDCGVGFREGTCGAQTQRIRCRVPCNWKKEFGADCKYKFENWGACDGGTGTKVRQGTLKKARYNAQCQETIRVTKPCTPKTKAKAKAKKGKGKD
Briefly: Inhibition of fluorescein labelled heparin-like hexasaccharide probe binding to recombinant human midkine after 5 mins by fluorescence polarization assay. An outline of the steps: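 Recombinant human midkine at 63 nM final with 10 nM fluorescein-labelled heparin-like hexasaccharide probe in PBS (10 mM, pH 7.4) plus 0.5% BSA. […] Shaken 5 min in the dark; polarization read at ex 485 / em 535 nm. Triplicate wells averaged, one-site competition fit for IC50. At least three independent experiments.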

Data set [2] concerns the target Fibroblast growth factor 2 (Homo sapiens, UniProt P09038). Nature of the data set: Inhibition of fluorescein labelled heparin-like hexasaccharide probe binding to recombinant human FGF-2 after 5 mins by fluorescence polarization assay.
Data set [3] is described as follows: Solubility of the compound in PBS buffer at 100 uM at pH 7.4 in presence of 1% DMSO. The format is physicochemical. The conditions noted are these: pH 7.4, 100 µM.

Chain of Fibroblast growth factor 2 (P09038 143-288 limits assumed): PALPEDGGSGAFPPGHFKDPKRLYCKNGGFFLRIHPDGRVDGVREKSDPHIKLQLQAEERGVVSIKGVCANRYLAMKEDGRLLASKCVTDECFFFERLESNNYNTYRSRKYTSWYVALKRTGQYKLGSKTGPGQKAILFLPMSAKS

As a reminder, the IC50 is the point on the concentration scale where inhibition reaches its midpoint. Consider `COc1ccc(O[C@@H]2O[C@H](C(=O)OCc3ccccc3)[C@@H](O[C@@H]3O[C@H](COS(=O)(=O)O)[C@@H](OS(=O)(=O)O)[C@H](O[C@@H]4O[C@H](C(=O)OCc5ccccc5)[C@@H](O[C@@H]5O[C@H](COS(=O)(=O)O)[C@@H](OS(=O)(=O)O)[C@H](OC(=O)CCC(C)=O)[C@H]5NC(=O)C(F)(F)F)[C@H](OCc5ccccc5)[C@H]4OC(=O)c4ccccc4)[C@H]3NC(=O)C(F)(F)F)[C@H](OCc3ccccc3)[C@H]2OC(=O)c2ccccc2)cc1`, for which the IC50 in data set [1] turned out to be 1.3 µM; in data set [2], 42 µM.

In the case of `COc1ccc(O[C@@H]2O[C@H](C(=O)O)[C@@H](O[C@@H]3O[C@H](COS(=O)(=O)O)[C@@H](OS(=O)(=O)O)[C@H](O[C@@H]4O[C@H](C(=O)O)[C@@H](O[C@@H]5O[C@H](COS(=O)(=O)O)[C@@H](OS(=O)(=O)O)[C@H](O)[C@H]5NC(C)=O)[C@H](O)[C@H]4O)[C@H]3NC(C)=O)[C@H](O)[C@H]2O)cc1`, the figures for the IC50 in data set [1] and in data set [2] were 254 µM and 271 µM, respectively.

`COc1ccc(O[C@@H]2O[C@H](COC(=O)CCC(F)(F)C(F)(F)C(F)(F)C(F)(F)C(F)(F)C(F)(F)C(F)(F)C(F)(F)F)[C@@H](O[C@@H]3O[C@H](CO[SH+]([O-])(O)O)[C@@H](O[SH+]([O-])(O)O)[C@H](O[C@@H]4O[C@H](COC(=O)C(C)(C)C)[C@@H](O[C@@H]5O[C@H](CO[SH+]([O-])(O)O)[C@@H](O[SH+]([O-])(O)O)[C@H](OC(=O)CCC(C)=O)[C@H]5N5C(=O)c6ccccc6C5=O)[C@H](OCc5ccccc5)[C@H]4OC(=O)c4ccccc4)[C@H]3N3C(=O)c4ccccc4C3=O)[C@H](OCc3ccccc3)[C@H]2OC(=O)c2ccccc2)cc1`: in data set [3], the solubility result is reported as “Soluble”.
